From ChEMBL document CHEMBL1687892, “Potent agonists of the protease activated receptor 2 (PAR2)” (J Med Chem, 2011)
Activity calls are given as the source filed them. The rule behind the calls is not given here.

Assays:
Type in all cases: functional, cell-based
[1] = molecular target: Proteinase-activated receptor 2 (Homo sapiens) (UniProt P55085); experiment: Agonist activity at PAR2 in human 16HBE14o cells assessed as activated cells at 100 uM by intracellular calcium mobilization fura-2-AM assay
Summary of the method: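 16HBE14o- cells were grown 5–7 days on matrix-coated coverslips, loaded with fura-2, and imaged by digital microscopy over 3 min (80–100 cells). A cell counted as activated if [Ca2+]i rose to ≥200 nM from a resting 50–75 nM, scored as % of cells. Doses ran from 100 μM down to 250 nM. EC50 came from % responding. Mean ± SEM, N ≥ 2 at 100 μM, N ≥ 4 otherwise.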

[2] = molecular target: Proteinase-activated receptor 2 (Homo sapiens) (UniProt P55085); experiment: Agonist activity at PAR2 in human 16HBE14o cells assessed as activated cells at […] by intracellular calcium mobilization fura-2-AM assay
[3] = molecular target: Proteinase-activated receptor 2 (Homo sapiens) (UniProt P55085); experiment: Agonist activity at human PAR2 expressed in human HeLa cells assessed as increase in intracellular calcium levels at 5 uM by fura-2-AM dye based digital imaging microscopy
[4] = molecular target: Proteinase-activated receptor 2 (Homo sapiens) (UniProt P55085); experiment: Agonist activity at human PAR2 expressed in rat kNRK cells assessed as increase in intracellular calcium levels at 5 uM by fura-2-AM dye based digital imaging microscopy
Summary of the method: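 Cells transfected with human PAR2 (HeLa-PAR2 or kNRK-PAR2) were compared with low-expressing or plasmid-control cells of the same line. Cells were grown on matrix-coated coverslips and loaded with fura-2. 5 μM agonist was added, and mean [Ca2+]i of all cells in the field (~90) was imaged every 0.6 s, ± SEM.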

[5] = molecular target: Proteinase-activated receptor 2 (Homo sapiens) (UniProt P55085); experiment: Agonist activity at PAR2 in human 16HBE14o cells assessed as increase in intracellular calcium levels at […] by in vitro physiological response assay

Proteinase-activated receptor 2 (Homo sapiens), sequence (P55085 whole entry): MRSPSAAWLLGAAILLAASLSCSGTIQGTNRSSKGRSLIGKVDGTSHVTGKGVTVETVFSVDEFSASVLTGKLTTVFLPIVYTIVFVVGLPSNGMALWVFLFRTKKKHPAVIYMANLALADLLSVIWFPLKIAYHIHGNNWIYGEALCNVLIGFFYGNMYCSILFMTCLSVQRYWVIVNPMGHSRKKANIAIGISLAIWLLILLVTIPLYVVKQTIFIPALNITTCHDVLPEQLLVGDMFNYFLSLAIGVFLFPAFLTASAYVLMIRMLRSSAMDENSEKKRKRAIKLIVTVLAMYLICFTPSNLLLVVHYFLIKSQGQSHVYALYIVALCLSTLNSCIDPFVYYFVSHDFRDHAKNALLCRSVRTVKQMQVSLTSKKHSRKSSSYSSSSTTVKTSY

Row | Activity [1] | Activity [2] | Activity [3] | Activity [4] | Activity [5] | SMILES
1 | Active | inactive | – | – | – | CC[C@H](C)[C@H](NC(=O)[C@H](CC(C)C)NC(=O)CC#N)C(=O)NCC(=O)N[C@@H](CCCNC(=N)N)C(=O)N[C@@H](CC(C)C)C(N)=O
2 | – | – | Active | Active | – | CC[C@H](C)[C@H](NC(=O)[C@H](CC(C)C)NC(=O)c1ccc(N)nc1)C(=O)NCC(=O)N[C@@H](CCCNC(=N)N)C(=O)N[C@@H](CC(C)C)C(N)=O
3 | 0% | – | – | – | – | CC[C@H](C)[C@H](NC(=O)[C@H](CC(C)C)NC(=O)CCN1CCCCC1)C(=O)NCC(=O)N[C@@H](CCCNC(=N)N)C(=O)N[C@@H](CC(C)C)C(N)=O
4 | 0% | – | – | – | – | CC[C@H](C)[C@H](NC(=O)[C@H](CC(C)C)NC(=O)Cc1c[nH]c2ccccc12)C(=O)NCC(=O)N[C@@H](CCCNC(=N)N)C(=O)N[C@@H](CC(C)C)C(N)=O
5 | 0% | – | – | – | – | CC[C@H](C)[C@H](NC(=O)[C@H](CC(C)C)NC(=O)c1cccc2[nH]ccc12)C(=O)NCC(=O)N[C@@H](CCCNC(=N)N)C(=O)N[C@@H](CC(C)C)C(N)=O
6 | Active | inactive | – | – | inactive | CC[C@H](C)[C@H](NC(=O)[C@H](CC(C)C)NC(=O)c1ccnc(N)c1)C(=O)NCC(=O)N[C@@H](CCCNC(=N)N)C(=O)N[C@@H](CC(C)C)C(N)=O
7 | Active | inactive | – | – | inactive | CC[C@H](C)[C@H](NC(=O)[C@H](CC(C)C)NC(=O)c1cccnc1N)C(=O)NCC(=O)N[C@@H](CCCNC(=N)N)C(=O)N[C@@H](CC(C)C)C(N)=O
8 | – | – | Active | Active | – | CC[C@H](C)[C@H](NC(=O)[C@H](CC(C)C)NC(=O)c1csc(N)n1)C(=O)NCC(=O)N[C@@H](CCCNC(=N)N)C(=O)N[C@@H](CC(C)C)C(N)=O
9 | 0% | – | – | – | – | CC[C@H](C)[C@H](NC(=O)[C@H](CC(C)C)NC(=O)COCC(=O)O)C(=O)NCC(=O)N[C@@H](CCCNC(=N)N)C(=O)N[C@@H](CC(C)C)C(N)=O
10 | Active | inactive | – | – | – | CC[C@H](C)[C@H](NC(=O)[C@H](CC(C)C)NC(=O)c1ccc(S(N)(=O)=O)cc1)C(=O)NCC(=O)N[C@@H](CCCNC(=N)N)C(=O)N[C@@H](CC(C)C)C(N)=O
11 | 0% | – | – | – | – | CC[C@H](C)[C@H](NC(=O)[C@H](CC(C)C)NC(=O)c1cccnc1O)C(=O)NCC(=O)N[C@@H](CCCNC(=N)N)C(=O)N[C@@H](CC(C)C)C(N)=O
12 | Active | inactive | – | – | – | CC[C@H](C)[C@H](NC(=O)[C@H](CC(C)C)NC(=O)c1cnccn1)C(=O)NCC(=O)N[C@@H](CCCNC(=N)N)C(=O)N[C@@H](CC(C)C)C(N)=O
13 | Active | inactive | – | – | inactive | CC[C@H](C)[C@H](NC(=O)[C@H](CC(C)C)NC(=O)c1nc(N)n[nH]1)C(=O)NCC(=O)N[C@@H](CCCNC(=N)N)C(=O)N[C@@H](CC(C)C)C(N)=O
